The entries come from a sample that favours hits as a whole.
STK33 inh: inhibitors of human STK33 kinase. 320,000 tested, 0.073% active. inhibition, % at 10 µM. purified STK33, MBP phosphorylation, ADP-Glo luminescence. Q9BYT3;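 active = inhibition at or above 25%, using the most active replicate where run in duplicate; inactive = inhibition below 25%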
GSK3A inh: blocks human GSK-3 alpha kinase; P49840; ADP-Glo luminescence, 60 min; inhibition, % at 10 µM; 320,000 tested, 0.1% active;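 active = more than half of replicates show inhibition above 20%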;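 note: GST-tagged GSK-3 alpha with peptide substrate and 25 µM ATP; 0% = DMSO neutral wells and 100% = GW8510 positive control wells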
Target sequence (P49840 whole entry, looked up): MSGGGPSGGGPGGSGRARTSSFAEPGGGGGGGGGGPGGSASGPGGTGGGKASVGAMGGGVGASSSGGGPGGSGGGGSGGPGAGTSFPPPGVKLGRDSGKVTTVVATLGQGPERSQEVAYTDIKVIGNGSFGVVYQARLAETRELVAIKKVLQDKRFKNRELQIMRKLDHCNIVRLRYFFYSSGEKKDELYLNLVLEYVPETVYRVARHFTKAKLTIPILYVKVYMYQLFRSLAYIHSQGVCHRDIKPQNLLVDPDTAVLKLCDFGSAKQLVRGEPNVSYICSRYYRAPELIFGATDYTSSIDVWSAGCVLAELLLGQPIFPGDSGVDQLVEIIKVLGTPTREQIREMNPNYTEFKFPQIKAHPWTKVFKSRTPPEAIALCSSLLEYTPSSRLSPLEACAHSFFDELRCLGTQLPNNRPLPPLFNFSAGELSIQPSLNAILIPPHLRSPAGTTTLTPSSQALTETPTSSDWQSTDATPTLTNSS
CDK5 inh: CDK5/p35 (human) kinase inhibition; 330,000 tested, 0.01% active; inhibition, % at 10 µM; Recombinant CDK5/p35, ADP-Glo luminescence, 60 min;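 active = highest replicate inhibition of at least 50% and at least 75% of replicates reaching 50%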;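 note: plate controls were DMSO neutral control for no effect and GW8510 at 10 µM for full effect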
Dyrk1A ADPGlo: inhibitors of rat Dyrk1A kinase | 310,000 tested, 0.43% active | AID 504441 | inhibition, % at 12.5 µM | ADP-Glo luminescence, NFATc1 peptide; in the data active = inhibition above about 50%;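 note: plate controls were vehicle with enzyme for no effect and no enzyme for full effect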
GSK3B inh: blocks human GSK3beta kinase activity; AID 2097; 300,000 tested, 0.038% active; activity score (negative = inhibition), % at 10 µM; GST-GSK3beta kinase, ADP-Glo luminescence, 60 min; hits give low values;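 active = more than half of replicate wells score below -50%, meaning over 50% inhibition versus plate controls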;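 note: 0% = median DMSO wells and -100% = median GW8510 positive control wells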
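test system = GST-tagged human GSK3beta kinase, cell-free | reagent = 25 µM ATP with peptide substrate | dosing = one dose of 10 µM per compound | schedule = 60 min reaction, RT | detection = luminescent ADP-Glo measurement of ADP formed | control set = DMSO neutral wells and GW8510 at 20 µM as positive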
ADP-Glo artifact: interferes with ADP-Glo luciferase readout without Dyrk1A; AC50, µM (highest dose often 12 µM), for inactives: at the top dose activity change, negative = inhibition; 1,300 tested, under 10 active; ADP-Glo luciferase artifact assay, no Dyrk1A, luminescence; shares compounds with Dyrk1A ADPGlo;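 active = fitted half-maximal dose AC50 no more than ten times the top valid tested dose, with luminescence dropping as dose rises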
Starred values were filed as active, the others as inactive.

For COc1cc2occc2c2oc(=O)ccc12 the results were STK33 inh 0, GSK3A inh 1, CDK5 inh -2, Dyrk1A ADPGlo 20 and GSK3B inh 1.
CCN(CC(=O)Nc1ccc(C#N)c(Cl)c1)CC(=O)NC1CCS(=O)(=O)C1 (centres undefined) was read as CDK5 inh 0 and Dyrk1A ADPGlo 10.
`ClCCN1CCN(c2ccnc3cc(Cl)ccc23)CC1` gave STK33 inh 2, GSK3A inh 86*, CDK5 inh 3, Dyrk1A ADPGlo 5 and GSK3B inh -5.
`Cc1ccccc1CN1CCN(c2ccc(Cl)cc2)CC1` gave CDK5 inh 0, Dyrk1A ADPGlo -4 and GSK3B inh 3.
For CCn1nc(-c2ccccc2)nc2c(=O)n(C)c(=O)nc1-2 the results were STK33 inh 3, GSK3A inh 20, CDK5 inh 1, Dyrk1A ADPGlo 68* and GSK3B inh -32.
`CC(CCc1ccccc1)NC(C)C(O)c1ccc(O)cc1` (centres undefined) gave STK33 inh -1, GSK3A inh 0, CDK5 inh 1, Dyrk1A ADPGlo 8 and GSK3B inh 0.
Screening CCN(CC)C(=O)c1ccc(NC(=O)CCCSc2ccccc2)cc1 returned STK33 inh -1, GSK3A inh -5, CDK5 inh -1, Dyrk1A ADPGlo -2 and GSK3B inh 0.
CCCCn1c(O)c(C(C)=NCCCn2ccnc2)c(=O)[nH]c1=O was read as STK33 inh 1, GSK3A inh 54*, CDK5 inh 0, Dyrk1A ADPGlo 1 and GSK3B inh -3.
`CCN(CC)CCN=Cc1c(O)n(C2CCCCCC2)c(=O)[nH]c1=O` gave STK33 inh 1, GSK3A inh 13, CDK5 inh 2, Dyrk1A ADPGlo 0 and GSK3B inh -4.
`CC(=NCCCn1ccnc1)c1c(O)n(C2CCCCC2)c(=O)[nH]c1=O` gave STK33 inh -1, GSK3A inh 67*, CDK5 inh 0, Dyrk1A ADPGlo 0 and GSK3B inh 1.
Screening CC(C)c1ccc(N=Cc2c(O)n(C3CC3)c(=S)[nH]c2=O)cc1 returned STK33 inh -1, GSK3A inh 0, CDK5 inh 1, Dyrk1A ADPGlo 22 and GSK3B inh 2.
N/C(=N\N=C/c1ccc(-c2ccc(O)c(C(=O)O)c2)o1)N[N+](=O)[O-] was read as STK33 inh 7, GSK3A inh 6, CDK5 inh -4, Dyrk1A ADPGlo 83*, GSK3B inh 3 and ADP-Glo artifact 5%.
For COc1cc2ccc(=O)oc2c2ccoc12 the results were STK33 inh -1, GSK3A inh 1, CDK5 inh 2, Dyrk1A ADPGlo 59*, GSK3B inh -1 and ADP-Glo artifact 7%.
Screening NC(=O)c1c(Br)n(C2OC(CO)C(O)C2O)c2ncnc(N)c12 (centres undefined) returned CDK5 inh 7, Dyrk1A ADPGlo 65* and ADP-Glo artifact 7%.
`CN1/C(=C\C=C\C2=[N+](C)c3ccc4ccccc4c3C2(C)C)C(C)(C)c2ccccc21` gave STK33 inh 26* and GSK3A inh 71*.
COc1cc(C2c3cc4c(cc3CC3COC(=O)C32)OCO4)cc(OC)c1OC (centres undefined) was read as CDK5 inh 3 and Dyrk1A ADPGlo 9.
Screening COc1ccccc1Oc1c(C)oc2cc(OC(=O)N(C)C)ccc2c1=O returned STK33 inh -1, GSK3A inh -3, CDK5 inh 0, Dyrk1A ADPGlo 1 and GSK3B inh 0.
`Cc1nccc2c1[nH]c1ccccc12` gave STK33 inh 1, GSK3A inh 1, CDK5 inh 2, Dyrk1A ADPGlo 76*, GSK3B inh -3 and ADP-Glo artifact 8%.
For N#Cc1c(Br)n(C2OC(CO)C(O)C2O)c2ncnc(N)c12 (centres undefined) the results were CDK5 inh 14, Dyrk1A ADPGlo 75* and ADP-Glo artifact 7%.
Screening CN1CCc2cc3c(c4c2C1Cc1ccccc1-4)OCO3 (centres undefined) returned STK33 inh 2, GSK3A inh 5, CDK5 inh 3, Dyrk1A ADPGlo 67*, GSK3B inh -18 and ADP-Glo artifact 9%.
For Cn1ncnc2c(=O)n(C)c(=O)nc1-2 the results were STK33 inh -2, GSK3A inh 23, CDK5 inh 0, Dyrk1A ADPGlo 68* and GSK3B inh -29.
Screening COc1ccc2[nH]c3c(c2c1)CCNC3C (centres undefined) returned STK33 inh 0, GSK3A inh -2, CDK5 inh -1, Dyrk1A ADPGlo -2 and GSK3B inh -6.
`COc1cc(/C=C/c2nc3ccccc3c(=O)n2-c2cccc(O)c2)ccc1O` gave STK33 inh 1, GSK3A inh -2, CDK5 inh -1, Dyrk1A ADPGlo 5 and GSK3B inh 0.
`c1ccc2c(c1)[nH]c1cnccc12` gave STK33 inh 4, GSK3A inh 0, CDK5 inh 2, Dyrk1A ADPGlo 69*, GSK3B inh -1 and ADP-Glo artifact 8%.
Screening CN1CCc2nc3sc(C#N)c(N)c3c(-c3cccs3)c2C1 returned STK33 inh 4, GSK3A inh 95*, CDK5 inh 1, Dyrk1A ADPGlo 51*, GSK3B inh -6 and ADP-Glo artifact 6%.
Screening COc1cc2c(cc1O)C[C@H]1c3c(cc(O)c(OC)c3-2)CCN1C returned STK33 inh 3, GSK3A inh 14, CDK5 inh 4, Dyrk1A ADPGlo 71* and ADP-Glo artifact 9%.
For CCN(CC)C(=O)c1ccc(NC(=O)Nc2ccccc2F)cc1 the results were STK33 inh 28*, GSK3A inh 29, CDK5 inh 38, Dyrk1A ADPGlo 40 and GSK3B inh -34.
CCCCn1c(O)c(C(CC)=NCCCn2ccnc2)c(=O)[nH]c1=O was read as STK33 inh 0, GSK3A inh 43 and GSK3B inh -20.
`COC(=O)C1=C(c2cccc(C#N)c2)C[C@@H]2CC[C@H]1N2C(=O)NCCOc1ccc(OC)cc1` gave STK33 inh -1, GSK3A inh 0, CDK5 inh 0 and Dyrk1A ADPGlo -6.
`Cc1nn(Cc2ccccc2)c(Cl)c1C(=O)OCC(=O)NCC1CCCO1` (centres undefined) gave STK33 inh -1, GSK3A inh 1, CDK5 inh -4, Dyrk1A ADPGlo -1 and GSK3B inh 0.
`CCc1nccc2c1[nH]c1ccccc12` gave STK33 inh 1, GSK3A inh 2, CDK5 inh 3, Dyrk1A ADPGlo 59*, GSK3B inh -3 and ADP-Glo artifact 6%.
Screening c1ccc(CN2CCc3nc4ccccc4cc3C2)cc1 returned STK33 inh 3, GSK3A inh 4, CDK5 inh 0, Dyrk1A ADPGlo 9 and GSK3B inh -1.

Source: PubChem
